From ChEMBL document CHEMBL5696442, “Discovery of type II inhibitors of TGFβ-activated kinase 1 (TAK1) and mitogen-activated protein kinase kinase kinase kinase 2 (MAP4K2)” (J Med Chem, 2015) come the findings set out here.

The structures appear in SMILES notation.

Experiment [1] deals with Tyrosine-protein kinase Lck (Homo sapiens) (UniProt P06239). The experiment is described as follows: Inhibition of LCK (unknown origin) at 1 uM by Ambit Kinomescan binding assay relative to control.
For experiment [2], the target named is Ribosomal protein S6 kinase alpha-3 (Homo sapiens) (UniProt P51812). The experiment is described as follows: Inhibition of RSK2 domain1 Lys2 labeling site harbouring DLKPENILLDEEGHIKLTDFGLSK in human A-375 cells at 5 uM by KiNativ Profiling analysis relative to control. Type of experiment: cell-based. An outline of the steps:
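Live A375 melanoma cells treated with compound at 5 or 0.5 μM, then lysed. Lysate kinases were labeled with a lysine-reactive ATP or ADP-biotin probe. Inhibition was read as protection of labeling sites from the probe.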

For experiment [3], the target named is T1, Serine/threonine-protein kinase Chk1 (Homo sapiens) (UniProt O14757).
T1 sequence (whole entry): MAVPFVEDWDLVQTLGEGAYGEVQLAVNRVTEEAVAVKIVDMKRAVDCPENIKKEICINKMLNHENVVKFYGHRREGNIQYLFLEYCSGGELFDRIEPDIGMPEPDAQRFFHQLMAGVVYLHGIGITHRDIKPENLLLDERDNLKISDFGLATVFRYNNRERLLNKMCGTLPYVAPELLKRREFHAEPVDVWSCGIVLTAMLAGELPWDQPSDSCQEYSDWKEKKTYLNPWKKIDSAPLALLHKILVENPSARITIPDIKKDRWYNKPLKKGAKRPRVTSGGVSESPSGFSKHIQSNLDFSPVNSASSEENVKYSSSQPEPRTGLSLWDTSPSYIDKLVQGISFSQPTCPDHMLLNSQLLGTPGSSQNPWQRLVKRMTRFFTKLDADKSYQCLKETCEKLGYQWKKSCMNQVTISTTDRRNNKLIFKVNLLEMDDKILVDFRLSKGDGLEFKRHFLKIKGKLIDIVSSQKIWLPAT
In words: Inhibition of CHEK1 (unknown origin) at 1 uM by Ambit Kinomescan binding assay relative to control.

The target in experiment [4] is Receptor tyrosine-protein kinase erbB-4 (Homo sapiens) (UniProt Q15303). The experiment is described as follows: Inhibition of ERBB4 (unknown origin) at 10 uM by Ambit Kinomescan binding assay.
Chain of Receptor tyrosine-protein kinase erbB-4 (Homo sapiens) (Q15303 whole entry): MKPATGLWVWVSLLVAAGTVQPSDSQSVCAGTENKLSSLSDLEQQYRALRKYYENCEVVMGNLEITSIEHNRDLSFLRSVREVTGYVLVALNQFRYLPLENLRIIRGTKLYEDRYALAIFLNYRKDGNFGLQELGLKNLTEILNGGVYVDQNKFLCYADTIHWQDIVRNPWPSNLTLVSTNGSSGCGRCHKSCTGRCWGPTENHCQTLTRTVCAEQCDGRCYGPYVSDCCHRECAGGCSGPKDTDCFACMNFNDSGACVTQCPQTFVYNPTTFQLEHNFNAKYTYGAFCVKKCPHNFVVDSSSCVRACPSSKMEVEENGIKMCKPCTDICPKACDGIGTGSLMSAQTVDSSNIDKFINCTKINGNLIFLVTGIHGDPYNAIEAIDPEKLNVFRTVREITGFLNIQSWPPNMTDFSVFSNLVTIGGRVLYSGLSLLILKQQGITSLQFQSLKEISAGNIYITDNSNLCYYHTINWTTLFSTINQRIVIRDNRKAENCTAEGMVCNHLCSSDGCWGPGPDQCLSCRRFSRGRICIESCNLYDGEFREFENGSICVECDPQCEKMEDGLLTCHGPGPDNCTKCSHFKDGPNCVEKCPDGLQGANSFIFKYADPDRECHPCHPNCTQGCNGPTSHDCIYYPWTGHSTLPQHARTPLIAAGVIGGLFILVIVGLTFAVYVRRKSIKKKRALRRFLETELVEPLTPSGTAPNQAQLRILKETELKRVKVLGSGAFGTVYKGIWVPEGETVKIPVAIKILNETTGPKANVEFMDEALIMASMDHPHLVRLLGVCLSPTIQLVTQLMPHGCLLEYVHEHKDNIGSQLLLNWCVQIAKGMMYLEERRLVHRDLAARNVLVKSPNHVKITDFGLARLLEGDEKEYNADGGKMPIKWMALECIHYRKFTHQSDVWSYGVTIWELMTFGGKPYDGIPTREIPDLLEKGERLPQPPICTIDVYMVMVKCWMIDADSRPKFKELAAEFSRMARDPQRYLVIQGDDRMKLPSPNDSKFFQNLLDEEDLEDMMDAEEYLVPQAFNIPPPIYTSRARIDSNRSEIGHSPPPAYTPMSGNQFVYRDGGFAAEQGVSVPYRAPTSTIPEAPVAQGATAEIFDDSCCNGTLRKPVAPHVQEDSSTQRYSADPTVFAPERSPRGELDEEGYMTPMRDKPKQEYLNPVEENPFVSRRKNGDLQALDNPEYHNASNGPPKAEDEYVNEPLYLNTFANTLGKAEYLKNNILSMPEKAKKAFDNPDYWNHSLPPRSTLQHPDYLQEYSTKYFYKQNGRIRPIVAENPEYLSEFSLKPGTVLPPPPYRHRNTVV
Experiment [5] deals with Tyrosine-protein kinase CSK (Homo sapiens, UniProt P41240). In words: Inhibition of CSK ACT labeling site harbouring VSDFGLTKEASSTQDTGKLPVK in human A-375 cells at 0.5 uM by KiNativ Profiling analysis relative to control. The experiment is classed as cell-based.
Chain of Tyrosine-protein kinase CSK (P41240 2-450 limits assumed): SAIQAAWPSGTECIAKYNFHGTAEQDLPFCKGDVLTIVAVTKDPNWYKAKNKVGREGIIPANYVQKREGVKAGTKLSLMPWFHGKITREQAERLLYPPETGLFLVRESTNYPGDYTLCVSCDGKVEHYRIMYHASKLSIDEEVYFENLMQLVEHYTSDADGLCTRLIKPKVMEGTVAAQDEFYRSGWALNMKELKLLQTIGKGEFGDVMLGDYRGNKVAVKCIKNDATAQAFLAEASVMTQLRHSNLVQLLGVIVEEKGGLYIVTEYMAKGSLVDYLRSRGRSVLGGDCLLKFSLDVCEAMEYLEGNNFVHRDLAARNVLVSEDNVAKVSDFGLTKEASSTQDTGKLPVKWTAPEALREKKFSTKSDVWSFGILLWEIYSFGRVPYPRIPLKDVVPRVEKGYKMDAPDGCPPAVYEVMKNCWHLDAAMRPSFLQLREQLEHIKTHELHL
For experiment [6], the target named is T2, Ephrin type-B receptor 2 (Homo sapiens) (UniProt P29323).
T2 sequence (whole entry): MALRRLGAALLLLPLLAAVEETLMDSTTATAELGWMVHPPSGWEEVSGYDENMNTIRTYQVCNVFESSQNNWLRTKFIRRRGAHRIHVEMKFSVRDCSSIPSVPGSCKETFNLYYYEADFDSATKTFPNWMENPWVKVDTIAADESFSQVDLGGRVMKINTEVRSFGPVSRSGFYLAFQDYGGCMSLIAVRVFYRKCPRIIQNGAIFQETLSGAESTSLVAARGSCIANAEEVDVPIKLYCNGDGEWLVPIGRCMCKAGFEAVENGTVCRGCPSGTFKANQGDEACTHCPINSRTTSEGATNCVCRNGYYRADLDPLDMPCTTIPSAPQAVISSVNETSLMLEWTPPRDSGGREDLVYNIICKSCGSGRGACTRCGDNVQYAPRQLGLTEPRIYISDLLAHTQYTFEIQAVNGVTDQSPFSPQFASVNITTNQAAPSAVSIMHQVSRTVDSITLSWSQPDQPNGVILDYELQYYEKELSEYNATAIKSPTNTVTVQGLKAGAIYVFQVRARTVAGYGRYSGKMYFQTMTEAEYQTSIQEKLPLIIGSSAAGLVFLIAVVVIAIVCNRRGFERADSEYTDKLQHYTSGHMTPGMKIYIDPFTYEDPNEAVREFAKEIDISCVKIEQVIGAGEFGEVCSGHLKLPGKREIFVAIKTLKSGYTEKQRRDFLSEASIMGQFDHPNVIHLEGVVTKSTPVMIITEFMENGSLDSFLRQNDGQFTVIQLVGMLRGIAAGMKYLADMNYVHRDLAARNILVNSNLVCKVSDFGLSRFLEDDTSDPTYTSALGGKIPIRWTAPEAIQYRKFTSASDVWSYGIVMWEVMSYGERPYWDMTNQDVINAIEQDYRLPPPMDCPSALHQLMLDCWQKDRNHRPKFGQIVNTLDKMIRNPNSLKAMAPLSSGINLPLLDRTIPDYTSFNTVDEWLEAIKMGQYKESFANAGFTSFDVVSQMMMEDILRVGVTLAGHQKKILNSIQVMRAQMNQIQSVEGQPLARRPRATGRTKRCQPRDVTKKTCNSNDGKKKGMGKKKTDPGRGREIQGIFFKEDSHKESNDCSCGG
The experiment is described as follows: Inhibition of EPHB2 (unknown origin) at 10 uM by Ambit Kinomescan binding assay relative to control.

The target in experiment [7] is Epidermal growth factor receptor (Homo sapiens) (UniProt P00533). In words: Inhibition of EGFR (unknown origin) at 10 uM by Ambit Kinomescan binding assay relative to control.
Chain of Epidermal growth factor receptor (Homo sapiens) (P00533 whole entry): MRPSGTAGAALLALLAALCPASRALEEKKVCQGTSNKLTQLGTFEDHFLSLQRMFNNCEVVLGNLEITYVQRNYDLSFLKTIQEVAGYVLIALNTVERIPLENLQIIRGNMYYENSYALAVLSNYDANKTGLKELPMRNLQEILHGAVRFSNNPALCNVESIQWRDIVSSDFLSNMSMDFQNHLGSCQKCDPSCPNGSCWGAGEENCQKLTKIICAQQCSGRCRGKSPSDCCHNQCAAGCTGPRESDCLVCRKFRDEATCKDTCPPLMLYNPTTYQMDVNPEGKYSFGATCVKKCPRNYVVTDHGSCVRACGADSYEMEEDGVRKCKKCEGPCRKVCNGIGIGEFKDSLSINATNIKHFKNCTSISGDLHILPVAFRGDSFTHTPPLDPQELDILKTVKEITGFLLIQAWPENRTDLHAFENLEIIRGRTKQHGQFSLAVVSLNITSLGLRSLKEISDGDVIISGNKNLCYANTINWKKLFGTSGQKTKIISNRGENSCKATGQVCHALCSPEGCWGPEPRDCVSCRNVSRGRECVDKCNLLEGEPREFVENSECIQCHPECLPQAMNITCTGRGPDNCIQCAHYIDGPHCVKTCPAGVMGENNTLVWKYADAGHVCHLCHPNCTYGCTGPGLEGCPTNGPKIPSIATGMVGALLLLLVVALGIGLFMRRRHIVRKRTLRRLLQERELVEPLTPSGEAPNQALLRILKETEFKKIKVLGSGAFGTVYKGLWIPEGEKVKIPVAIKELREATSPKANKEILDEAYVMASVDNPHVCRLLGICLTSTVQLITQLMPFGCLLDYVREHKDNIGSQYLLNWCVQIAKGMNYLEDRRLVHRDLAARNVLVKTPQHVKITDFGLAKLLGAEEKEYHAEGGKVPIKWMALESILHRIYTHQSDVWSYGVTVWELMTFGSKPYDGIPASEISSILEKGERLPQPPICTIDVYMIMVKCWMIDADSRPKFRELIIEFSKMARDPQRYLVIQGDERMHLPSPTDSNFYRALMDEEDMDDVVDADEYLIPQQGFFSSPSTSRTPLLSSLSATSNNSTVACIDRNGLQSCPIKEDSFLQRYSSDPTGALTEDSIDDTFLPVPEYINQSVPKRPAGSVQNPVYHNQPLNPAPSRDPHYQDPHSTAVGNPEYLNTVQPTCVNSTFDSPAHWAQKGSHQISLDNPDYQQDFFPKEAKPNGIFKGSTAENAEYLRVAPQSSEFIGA
The target of experiment [8] is Serine/threonine-protein kinase 4 (Homo sapiens) (UniProt Q13043). In words: Inhibition of MST1 Lys1 labeling site harbouring AIHKETGQIVAIKQVPVESDLQEIIK in human Huh-7 cells at 1 uM by KiNativ Profiling analysis relative to control.
Chain of Serine/threonine-protein kinase 4 (Homo sapiens) (Q13043 whole entry, looked up): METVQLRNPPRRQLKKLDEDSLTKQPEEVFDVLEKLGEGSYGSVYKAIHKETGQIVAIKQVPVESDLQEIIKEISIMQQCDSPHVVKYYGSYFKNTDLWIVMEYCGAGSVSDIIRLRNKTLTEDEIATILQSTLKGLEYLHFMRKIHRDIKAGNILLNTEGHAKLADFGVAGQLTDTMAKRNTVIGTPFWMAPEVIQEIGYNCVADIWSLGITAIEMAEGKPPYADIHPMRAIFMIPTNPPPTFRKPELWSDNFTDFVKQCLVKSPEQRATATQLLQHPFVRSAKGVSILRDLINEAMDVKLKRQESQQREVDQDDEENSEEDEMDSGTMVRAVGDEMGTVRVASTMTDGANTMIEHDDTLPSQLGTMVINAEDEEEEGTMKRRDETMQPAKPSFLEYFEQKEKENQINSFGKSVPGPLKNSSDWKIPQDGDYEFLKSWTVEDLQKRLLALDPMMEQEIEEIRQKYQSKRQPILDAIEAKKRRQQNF
For experiment [9], the target named is T3, Inhibitor of nuclear factor kappa-B kinase subunit epsilon (Homo sapiens) (UniProt Q14164).
T3 sequence (whole entry): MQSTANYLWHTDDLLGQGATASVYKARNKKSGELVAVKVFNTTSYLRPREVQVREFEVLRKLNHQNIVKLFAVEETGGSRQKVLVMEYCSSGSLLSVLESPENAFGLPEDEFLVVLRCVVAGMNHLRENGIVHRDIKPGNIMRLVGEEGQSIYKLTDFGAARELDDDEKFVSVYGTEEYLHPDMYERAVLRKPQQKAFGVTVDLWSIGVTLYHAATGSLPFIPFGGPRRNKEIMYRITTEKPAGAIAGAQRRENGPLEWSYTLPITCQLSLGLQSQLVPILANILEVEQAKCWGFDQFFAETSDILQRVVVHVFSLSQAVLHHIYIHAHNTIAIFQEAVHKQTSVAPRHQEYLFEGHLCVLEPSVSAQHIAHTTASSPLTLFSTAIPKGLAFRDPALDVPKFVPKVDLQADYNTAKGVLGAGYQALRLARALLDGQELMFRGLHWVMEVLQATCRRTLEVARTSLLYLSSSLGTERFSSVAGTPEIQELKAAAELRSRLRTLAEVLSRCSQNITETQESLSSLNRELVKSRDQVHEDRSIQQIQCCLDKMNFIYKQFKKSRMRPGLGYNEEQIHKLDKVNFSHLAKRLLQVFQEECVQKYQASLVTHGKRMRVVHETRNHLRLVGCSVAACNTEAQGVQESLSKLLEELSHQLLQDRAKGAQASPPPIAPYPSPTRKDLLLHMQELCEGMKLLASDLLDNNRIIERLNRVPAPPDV
In words: Inhibition of IKKe Lys2 labeling site in human Huh-7 cell lysate at 1 uM by KiNativ Profiling analysis relative to control. The experiment is classed as subcellular.

Chain of Ribosomal protein S6 kinase alpha-3 (Homo sapiens) (P51812 whole entry, the tested form may be a part): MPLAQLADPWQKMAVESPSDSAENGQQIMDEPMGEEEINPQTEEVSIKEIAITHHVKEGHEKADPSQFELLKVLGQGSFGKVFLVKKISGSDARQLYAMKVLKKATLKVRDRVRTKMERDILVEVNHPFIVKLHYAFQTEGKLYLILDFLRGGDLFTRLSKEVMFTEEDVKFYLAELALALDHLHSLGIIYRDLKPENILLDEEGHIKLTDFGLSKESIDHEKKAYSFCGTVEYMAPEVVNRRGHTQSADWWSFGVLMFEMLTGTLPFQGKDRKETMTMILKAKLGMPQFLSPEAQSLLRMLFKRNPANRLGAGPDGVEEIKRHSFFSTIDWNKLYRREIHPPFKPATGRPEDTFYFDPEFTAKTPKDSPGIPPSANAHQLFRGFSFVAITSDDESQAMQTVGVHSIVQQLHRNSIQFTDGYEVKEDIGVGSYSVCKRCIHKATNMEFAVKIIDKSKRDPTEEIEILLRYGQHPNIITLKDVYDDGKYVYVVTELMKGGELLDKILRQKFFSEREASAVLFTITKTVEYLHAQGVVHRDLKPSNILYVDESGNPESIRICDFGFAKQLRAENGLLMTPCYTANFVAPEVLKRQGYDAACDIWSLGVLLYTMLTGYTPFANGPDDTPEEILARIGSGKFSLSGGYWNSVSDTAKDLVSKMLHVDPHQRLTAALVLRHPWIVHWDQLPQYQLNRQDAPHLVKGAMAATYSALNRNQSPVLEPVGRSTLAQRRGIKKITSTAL
Chain of Tyrosine-protein kinase Lck (Homo sapiens) (P06239 2-509 limits assumed): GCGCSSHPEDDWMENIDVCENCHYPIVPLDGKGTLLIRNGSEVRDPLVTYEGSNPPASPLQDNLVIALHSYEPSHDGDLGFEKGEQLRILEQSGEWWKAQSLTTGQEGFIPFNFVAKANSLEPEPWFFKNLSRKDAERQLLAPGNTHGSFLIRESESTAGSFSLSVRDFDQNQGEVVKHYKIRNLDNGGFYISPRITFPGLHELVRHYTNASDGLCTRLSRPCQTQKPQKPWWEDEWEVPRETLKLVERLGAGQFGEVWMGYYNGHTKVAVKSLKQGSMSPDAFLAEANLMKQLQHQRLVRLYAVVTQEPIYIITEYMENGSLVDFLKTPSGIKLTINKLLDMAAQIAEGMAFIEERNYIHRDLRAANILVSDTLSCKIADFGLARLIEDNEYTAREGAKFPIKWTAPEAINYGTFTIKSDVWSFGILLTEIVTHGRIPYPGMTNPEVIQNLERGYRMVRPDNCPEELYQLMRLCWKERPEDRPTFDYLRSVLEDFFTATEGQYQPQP

As a reminder, the inhibition is the drop in the measured response relative to a control, in per cent. `CCN1CCN(Cc2ccc(NC(=O)c3ccc(C)c(/C=C/c4cnc5[nH]ccc5c4OC)c3)cc2C(F)(F)F)CC1`: the inhibition is 0.35% in experiment [1], -4.9% in [2] and 100% in experiment [3].

As for `CCN1CCN(Cc2ccc(NC(=O)c3ccc(C)c(Oc4ccnc5[nH]ccc45)c3)cc2C(F)(F)F)CC1`, the inhibition was found to be 28% in experiment [4], 36.5% in experiment [5], 11% in experiment [6] and 5.6% in experiment [7].

As to `CNc1cc(Oc2cc(C(=O)Nc3cc(N4CCN(C)CC4)cc(C(F)(F)F)c3)ccc2C)ncn1`, the inhibition in experiment [8] was 9.9%; in experiment [9] it was -5.8%.
